Assay results: PMC8358123 (International Journal for Parasitology: Drugs and Drug …, 2021)

Legend:
[1] = test system: T. b. rhodesiense (STIB-900 strain); assay: In vitro activity against T. b. rhodesiense; assay type: cell-based; conditions: Trypanosoma brucei, read-out: T. b. rhod. EC50
In short: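 STIB-900 parasites, axenic in HMI-9 with 10% FBS at 37 °C and 5% CO2, seeded at 4×10^3 parasites/well. Test compound was given as ten 4-fold dilutions (top 64 μM, <1% DMSO). Growth period […], then resazurin added and fluorescence measured after 24 h. IC50 from a sigmoid variable-slope fit versus untreated controls; mean ± SEM, 2–4 experiments. Suramin as reference.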

[2] = test system: T. b. brucei (Squib 427 strain); assay: In vitro activity against T. b. brucei; assay type: cell-based; conditions: Trypanosoma brucei, read-out: T. b. bruc. EC50
[3] = test system: T. cruzi Tulahuen CL2 β-galactosidase strain; assay: In vitro activity against T. cruzi intracellular amastigotes in MRC-5SV2 cells; assay type: cell-based; conditions: Trypanosoma cruzi, MRC-5 SV2, 168 h, read-out: T. cruzi EC50
In short: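 Nifurtimox-sensitive Tulahuen CL2 β-galactosidase parasites infected MRC-5SV2 fibroblasts in MEM with 200 mM L-glutamine, 16.5 mM NaHCO3 and 5% inactivated FCS, at 37 °C and 5% CO2. Wells held 4×10^3 cells and 4×10^4 parasites. Test compound was given as ten 4-fold dilutions (top 64 μM, <1% DMSO) for 7 days. CPRG was then added for 4 h at 37 °C and absorbance read at 540 nm. IC50 from % reduction versus untreated-infected controls; mean ± SEM, 2–4 experiments. Benznidazole reference.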

PMM cytotoxicity = assay type: cell-based, mouse; conditions: Swiss, mouse
[4] = test system: primary peritoneal mouse macrophages (PMM); assay: PMM cytotoxicity; assay type: cell-based; conditions: read-out: PMM CC50; primary peritoneal mouse macrophages
[5] = Microsomal stability assay, hamster; assay type: in vitro ADME; conditions: hamster microsomal (S9) fractions, % remaining parent compound; for remaining at 0 h: 0 min; for remaining at 0.25 h: 15 min; for remaining at 0.5 h: 30 min; for remaining at 1 h: 60 min
[6] = Microsomal stability assay, human; assay type: in vitro ADME; conditions: pooled human liver microsomes (microsomal (S9) fractions), % remaining parent compound; for remaining at 0 h: 0 min; for remaining at 0.25 h: 15 min; for remaining at 0.5 h: 30 min; for remaining at 1 h: 60 min
MRC-5SV2 cytotoxicity = assay type: cell-based, human; conditions: human, MRC-5SV2 cells
In short: (§1)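 MRC-5SV2 cells (3×10^4 cells/mL) in MEM with Earl's salts, L-glutamine, NaHCO3 and 5% inactivated FCS, at 37 °C and 5% CO2. Exposure to test compound (ten 4-fold dilutions, top 64 μM, <1% DMSO) lasted 3 days. Resazurin was then added for 4 h at 37 °C, with fluorescence read at ex 550/em 590 nm. CC50 from % reduction relative to untreated (100%) and medium-only (0%) controls.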

[7] = test system: L. infantum MHOM/MA (BE)/67; assay type: cell-based, Leishmania infantum
In short: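 Intracellular amastigotes of hamster spleen origin infected Swiss mouse peritoneal macrophages (elicited 2 days with 2% potato starch), in RPMI-1640 with 5% inactivated FCS, at 37 °C and 5% CO2, 4.5×10^5 parasites/well. Test compound (ten 4-fold dilutions, top 64 μM, <1% DMSO) was added 2 h post-infection. After 5 days, amastigotes/macrophage were counted after 10% Giemsa. IC50 was derived from % reduction versus controls; mean ± SEM, 2–4 experiments. Miltefosine reference.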

MRC-5SV2 cells = assay: MRC-5SV2 cytotoxicity; assay type: cell-based, human; conditions: read-out: MRC-5 CC50, 3 days incubation
In short: as §1

[8] = PMM CC50, primary peritoneal mouse macrophages
[9] = MRC-5 CC50, MRC-5SV2 cells, 3 days incubation

Structure (SMILES) | EC50 [1] [µM] | EC50 [2] [µM] | EC50 [3] [µM] | CC50 at 5 days (PMM cytotoxicity; [8]) [µM] | remaining at 0 h ([5]; CYP – NADPH (Phase-I)) [%] | remaining at 0.25 h ([5]; CYP – NADPH (Phase-I)) [%] | remaining at 0.5 h ([5]; CYP – NADPH (Phase-I)) [%] | remaining at 1 h ([5]; CYP – NADPH (Phase-I)) [%] | remaining at 0 h ([5]; UGT Enz. (Phase-II)) [%] | remaining at 0.25 h ([5]; UGT Enz. (Phase-II)) [%] | remaining at 0.5 h ([5]; UGT Enz. (Phase-II)) [%] | remaining at 1 h ([5]; UGT Enz. (Phase-II)) [%] | remaining at 0 h ([6]; CYP – NADPH (Phase-I)) [%] | remaining at 0.25 h ([6]; CYP – NADPH (Phase-I)) [%] | remaining at 0.5 h ([6]; CYP – NADPH (Phase-I)) [%] | remaining at 1 h ([6]; CYP – NADPH (Phase-I)) [%] | remaining at 0 h ([6]; UGT Enz. (Phase-II)) [%] | remaining at 0.25 h ([6]; UGT Enz. (Phase-II)) [%] | remaining at 0.5 h ([6]; UGT Enz. (Phase-II)) [%] | CC50 at 3 days (MRC-5SV2 cytotoxicity; [9]) [µM] | other results
Cc1ncnc2c1c(Cl)cn2[C@@H]1O[C@H](CO)[C@@H](O)[C@H]1O [compound 7] | 0.84 ± 0.63 | 4.78 ± 2.19 | 3.61 ± 1.24 | > 64 | 100 | 95 | 93 | 93 | 100 | 96 | 100 | 102 | 100 | 96 | 97 | 96 | 100 | 102 | 97 | 54.8 ± 2.52 | CC50 [4]: 32 µM; remaining at 1 h ([6]; UGT Enz. (Phase-II)): 96%
Cc1ncnc2c1c(C1=CCN(C)CC1)cn2[C@@H]1O[C@H](CO)[C@@H](O)[C@H]1O [compound 23] | > 64 | > 64 | > 64 | – | – | – | – | – | – | – | – | – | – | – | – | – | – | – | – | – | EC50 ([7]; Leishmania infantum, Macrophage, in Mus musculus, 120 h, read-out: L. inf. EC50): > 64 µM; CC50 at 5 days (PMM cytotoxicity): > 64 µM; CC50 at 3 days (MRC-5SV2 cytotoxicity): > 64 µM
CCc1cn([C@@H]2O[C@H](CO)[C@@H](O)[C@H]2O)c2ncnc(C)c12 [compound 13] | 0.43 ± 0.06 | 0.75 ± 0.18 | 2.54 ± 0.47 | > 64 | 100 | 93 | 102 | 91 | 100 | 101 | 103 | 108 | 100 | 89 | 92 | 96 | 100 | 105 | 102 | > 64 | fold improved activity against L. infantum compared to the 7-methyl analogue 9 ([7]; versus compound 9): 8 fold; remaining at 1 h ([6]; UGT Enz. (Phase-II)): 96%
CCc1cn([C@@H]2O[C@H](CO)[C@@H](O)[C@H]2O)c2ncnc(N)c12 [compound 39, 7-ethyl-7-deazaadenosine] | 0.5 ± 0.03 | 0.65 ± 0.02 | 0.99 ± 0.25 | > 64 | – | – | – | – | – | – | – | – | – | – | – | – | – | – | – | 50.4 | CC50 (MRC-5SV2 cells): > 64 µM
CCOc1ncnc2c1c(CC)cn2[C@@H]1O[C@H](CO)[C@@H](O)[C@H]1O [compound 42] | 2.06 ± 0.51 | 1.25 ± 0.06 | 7.71 ± 0.91 | > 64 | – | – | – | – | – | – | – | – | – | – | – | – | – | – | – | 52.5 | CC50 (MRC-5SV2 cells): > 64 µM
